According to ChEMBL document CHEMBL1138229, “Novel cyano- and amidino-substituted derivatives of styryl-2-benzimidazoles and benzimidazo[1,2-a]quinolines. Synthesis, photochemical synthesis, DNA binding, and antitumor evaluation, part 3” (J Med Chem, 2007):

Key:
HEp-2 = assay: Antitumor activity against human Hep2 cells after 72 hrs by MTT assay; format: functional, cell-based; details: HEp-2, 72 h
Summary of the method: (§1)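 Cells from ATCC grown as monolayers in DMEM with 10% FBS, 2 mM L-glutamine, penicillin/streptomycin, 5% CO2, 37 °C. Seeded on day 0 at 1 × 10^4/mL (2 × 10^4/mL for MCF-7). Five 10-fold dilutions (10^-8 to 10^-4 mol/L) added, then 72 h exposure. MTT read at 570 nm; percent growth vs time-zero and untreated controls. IC50 by linear regression; quadruplicates, three experiments.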

SW-620 = assay: Antitumor activity against human SW620 cells after 72 hrs by MTT assay; format: functional, cell-based; details: SW-620, 72 h; summary of the method: as §1
MCF7 = assay: Antitumor activity against human MCF7 cells after 72 hrs by MTT assay; format: functional, cell-based; details: MCF7, 72 h; summary of the method: as §1
[1] = Antiproliferative activity against human […] fibroblast after 72 hrs by MTT assay; format: functional; summary of the method: as §1
DNA = assay: Binding affinity to calf thymus DNA by thermal melting temperature assay; format: nucleic-acid assay; details: Bos taurus
Summary of the method: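 ct-DNA (as phosphate concentration) in sodium cacodylate buffer pH 7.0, I = 0.05 mol dm-3. Compound/polynucleotide ratio r = 0.3. Absorbance at 260 nm followed against temperature, ligand absorbance subtracted. Tm taken as transition midpoint by first derivative or tangent method. ΔTm = Tm(complex) − Tm(free DNA), averaged over at least two runs, error ±0.5 °C.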

MIA PaCa-2 = assay: Antitumor activity against human MiaPaCa2 cells after 72 hrs by MTT assay; format: functional, cell-based; details: MIA PaCa-2, 72 h; summary of the method: as §1
HeLa = assay: Antitumor activity against human HeLa cells after 72 hrs by MTT assay; format: functional, cell-based; summary of the method: as §1

Row | IC50 (SW-620) [µM] | IC50 (MCF7) [µM] | ΔTm (DNA) [°C] | IC50 (MIA PaCa-2) [µM] | IC50 (HeLa) [µM] | Structure (SMILES) | IC50 (HEp-2) [µM] | IC50 [1] [µM]
1 | 1.6 | 2.2 | 5 | 8.1 | 1.7 | CC(C)NC(=N)c1ccc2ccc3nc4ccccc4n3c2c1 | 1.6 | 2.7
2 | 1.4 | 5.3 | 3.6 | 5.6 | 7 | c1ccc2c(c1)nc1ccc3ccc(C4=NCCN4)cc3n12 | 2.4 | 7.8
3 | 16 | 7 | 1.4 | 19 | 4 | C(=C\c1nc2ccc(C3=NCCN3)cc2[nH]1)/c1ccccc1 | 16 | 21
4 | 14 | 5 | – | 17 | 4 | Clc1ccccc1/C=C/c1nc2ccc(C3=NCCN3)cc2[nH]1 | 16 | 42
5 | 70 | 33 | 1.2 | 84 | 23 | CC(C)NC(=N)c1ccc2nc(/C=C\c3ccccc3)[nH]c2c1 | 81 | > 100
6 | 46 | 23 | – | 62 | 11 | Clc1ccccc1/C=C\c1nc2ccc(C3=NCCN3)cc2[nH]1 | ≥ 100 | > 100
7 | 2.9 | 4 | 5.2 | 4.5 | 4.9 | N=C(N)c1ccc2ccc3nc4ccccc4n3c2c1 | 4 | 6.7
8 | 12 | 14 | 0.1 | 16 | 6 | N=C(NN1CCOCC1)c1ccc2nc(/C=C/c3ccccc3)[nH]c2c1 | 13 | 20
9 | 17 | 9 | 3.6 | 13 | 5 | N=C(N)c1ccc2nc3ccc4ccccc4n3c2c1 | 13 | 74
10 | 66 | 16 | – | 48 | 10 | CC(C)NC(=N)c1ccc2nc(/C=C/c3ccccc3Cl)[nH]c2c1 | 70 | > 100
11 | > 100 | 38 | – | 85 | 20 | N=C(N)c1ccc2nc(/C=C\c3ccccc3Cl)[nH]c2c1 | 29 | > 100
12 | 29 | 35 | – | 28 | 19 | CC(C)NC(=N)c1ccc2nc(/C=C\c3ccccc3Cl)[nH]c2c1 | 30 | > 100
13 | 0.02 | 0.04 | – | 0.02 | 0.04 | COc1cccc2c1C(=O)c1c(O)c3c(c(O)c1C2=O)C[C@@](O)(C(=O)CO)C[C@@H]3O[C@H]1C[C@H](N)[C@H](O)[C@H](C)O1 [DOXORUBICIN] | 0.04 | –
14 | 4 | 4 | – | 5 | 3 | N=C(NN1CCOCC1)c1ccc2nc(/C=C/c3ccccc3Cl)[nH]c2c1 | 10 | 7
15 | 15 | 14 | – | 15 | 7 | N=C(NN1CCOCC1)c1ccc2nc(/C=C\c3ccccc3Cl)[nH]c2c1 | 9 | 21
16 | > 100 | 22 | – | > 100 | 7.5 | N=C(N)c1ccc2nc(/C=C/c3ccccc3Cl)[nH]c2c1 | 23 | > 100
17 | 23 | 16 | – | 18 | 12 | c1ccc2c(c1)ccc1nc3ccccc3n12 | 15 | 14

Row | Structure (SMILES) | IC50 (SW-620) [µM] | IC50 (MCF7) [µM] | ΔTm (DNA) [°C] | IC50 (MIA PaCa-2) [µM] | IC50 (HeLa) [µM] | IC50 (HEp-2) [µM] | IC50 [1] [µM]
18 | COc1cc([C@@H]2c3cc4c(cc3[C@@H](O[C@@H]3O[C@@H]5CO[C@@H](C)O[C@H]5[C@H](O)[C@H]3O)[C@H]3COC(=O)[C@H]23)OCO4)cc(OC)c1O [ETOPOSIDE] | 20 | 50 | – | 15 | 3 | – | –
